Source: ChEMBL document CHEMBL1122273, “5-sulfamoylorthanilic acids, a sulfonamide series with salidiuretic activity” (J Med Chem, 1983)
Active and inactive are the calls of the source. The rule behind the calls is not given here.

Assays:
Rattus norvegicus [1] = species: Rattus norvegicus; assay: Diuretic activity in the rats, determined by a modified Lipschitz test; assay type: functional, Urine
Outline: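 Modified Lipschitz test: rats deprived of water 24 h, grouped in threes of similar weight in diuresis funnels. Oral dose of 50 mg/kg, suspended in 2% starch solution, by stomach tube.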

Canis familiaris [2] = assay: Saluretic activity in the dog measured as concentration of Na+ in urinary excretion (2 animals/dose) at (dose 1.56 mg/Kg, perorally); assay type: functional, Canis lupus familiaris, Urine
Outline: (§1)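 Male beagles trained to rest on a table and to accept stomach tube and catheter. Food withdrawn 24 h before, tap water ad libitum. Bladder emptied by catheter, then 20 mL/kg tap water by stomach tube. Catheterized hourly up to 8 h with 4 mL/kg water orally each time; first 2 h urine served as control. Oral dosing after second catheterization. Pooled 1–6 h urine; Na⁺/K⁺ by flame photometry, Cl⁻ argentometrically.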

Canis familiaris [3] = assay: Saluretic activity in the dog measured as concentration of K+ in urinary excretion (2 animals/dose) at (dose 1.56 mg/Kg, perorally); assay type: functional, Canis lupus familiaris, Urine
Outline: (§2)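 Male beagles trained to the procedures, food withdrawn 24 h before, tap water ad libitum. Bladder emptied by catheter, then 20 mL/kg tap water by stomach tube, plus 4 mL/kg orally at each hourly catheterization up to 8 h. The first 2 h of urine served as control. Compound given orally after the second catheterization. Urine from 1–6 h post-dose pooled; Na⁺ and K⁺ by flame photometry, Cl⁻ argentometrically, in mequiv/kg.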

Canis familiaris [4] = assay: Salidiuretic activity on the basis of the 1.56 mg/Kg po dog assay; compound was found to be active; assay type: functional, organism-based; conditions: Canis lupus familiaris; Urine
Canis familiaris [5] = assay: Saluretic activity in the dog measured as concentration of Cl - in urinary excretion (2 animals/dose) at (dose 1.56 mg/Kg, perorally); assay type: functional, Canis lupus familiaris, Urine; outline: as §2
Rattus norvegicus [6] = assay: Salidiuretic activity on the basis of the 50 mg/kg po rat assay; compound was found to be active; assay type: functional, organism-based; set-up: dose 50 mg/kg; conditions: Urine
Canis familiaris [7] = assay: Diuretic activity in the dog (2 animals/dose) at (dose 1.56 mg/Kg), when administered perorally; assay type: functional, Canis lupus familiaris, Urine
Outline: (§3)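 Trained male beagles, fasted 24 h with tap water ad libitum. Bladder emptied by catheter, then 20 mL/kg tap water by stomach tube, with 4 mL/kg water at each hourly catheterization up to 8 h. The first 2 h of urine served as control. Oral dosing came after the second catheterization, and 1–6 h urine was pooled. Na⁺ and K⁺ were measured by flame photometry, Cl⁻ argentometrically, in mequiv/kg.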

[8] = It is the ratio, measured as saluretic activity in the dog as concentration of Na+ in urinary excretion (dose 1.56 mg/Kg, perorally) to that of K; assay type: functional, Urine; outline: as §3
Rattus norvegicus [9] = species: Rattus norvegicus; assay: Saluretic activity in the rat measured as concentration of chloride in urine; assay type: functional
Outline: (§4)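 Rats deprived of food 24 h, water ad libitum, dosed 50 mg/kg by stomach tube as suspension in 2% starch, no extra water load. Groups of three in diuresis funnels; urine over first 5 h collected. Na⁺ and K⁺ by flame photometry, Cl⁻ argentometrically; expressed as mequiv/kg.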

[10] = It is the ratio, measured as saluretic activity in the dog as concentration of Cl- in urinary excretion (dose 1.56 mg/Kg, perorally) to that of (Na+)+(K+); assay type: functional, Urine; outline: as §3
Rattus norvegicus [11] = species: Rattus norvegicus; assay: Saluretic activity in the rat measured as concentration of K+ in urine; assay type: functional; outline: as §4
Rattus norvegicus [12] = species: Rattus norvegicus; assay: Saluretic activity in the rat measured as concentration of Na+ in urine; assay type: functional; outline: as §4
Canis familiaris [13] = assay: Saluretic activity in the dog measured as concentration of Na+ in urinary excretion (2 animals/dose) at (dose 1.56 mg/Kg, po); assay type: functional, Canis lupus familiaris, Urine; outline: as §1
[14] = It is the ratio, measured as saluretic activity in the dog as concentration of Cl- in urinary excretion (dose 1.56 mg/Kg, po) to that of (Na+)+(K+); assay type: functional, Urine; outline: as §3
Rattus norvegicus [15] = assay: Salidiuretic activity on the basis of the 50 mg/kg po rat assay; compound was active; assay type: functional, organism-based; set-up: dose 50 mg/kg; conditions: Urine
[16] = It is the ratio, measured as saluretic activity in the dog as concentration of Na+ in urinary excretion (dose 1.56 mg/Kg, po) to that of K; assay type: functional, Urine; outline: as §3
Canis familiaris [17] = assay: Saluretic activity in the dog measured as concentration of Cl - in urinary excretion (2 animals/dose) at (dose 1.56 mg/Kg, po); assay type: functional, Canis lupus familiaris, Urine; outline: as §2
Canis familiaris [18] = assay: Saluretic activity in the dog measured as concentration of K+ in urinary excretion (2 animals/dose) at (dose 1.56 mg/Kg, po); assay type: functional, Canis lupus familiaris, Urine; outline: as §1
Canis familiaris [19] = assay: Salidiuretic activity on the basis of the 1.56 mg/Kg po dog assay; compound was moderately active; assay type: functional, organism-based; conditions: Canis lupus familiaris; Urine
Rattus norvegicus [20] = assay: Salidiuretic activity on the basis of the 50 mg/kg perorally rat assay; compound was found to be highly active; assay type: functional, organism-based; set-up: dose 50 mg/kg; conditions: Urine
Canis familiaris [21] = assay: Salidiuretic activity on the basis of the 1.56 mg/Kg perorally dog assay; compound was found to be highly active; assay type: functional, organism-based; conditions: Canis lupus familiaris; Urine
Rattus norvegicus [22] = assay: Salidiuretic activity on the basis of the 50 mg/kg po rat assay; Compound was moderately active active; assay type: functional, organism-based; set-up: dose 50 mg/kg; conditions: Urine
Canis familiaris [23] = assay: Salidiuretic activity on the basis of the 1.56 mg/Kg po dog assay; Compound was highly active; assay type: functional, organism-based; conditions: Canis lupus familiaris; Urine
Canis familiaris [24] = assay: Salidiuretic activity on the basis of the 1.56 mg/Kg perorally dog assay; compound was found to be active; assay type: functional, organism-based; conditions: Canis lupus familiaris; Urine
Rattus norvegicus [25] = assay: Salidiuretic activity on the basis of the 50 mg/kg perorally rat assay; NA means inactive; conditions: Urine
Rattus norvegicus [26] = assay: Salidiuretic activity on the basis of the 50 mg/kg po rat assay; Compound is found to be modetately active; assay type: functional, organism-based; set-up: dose 50 mg/kg; conditions: Urine
Canis familiaris [27] = assay: Sailuric activity in the dog measured as concentration of Cl - in urinary excretion (2 animals/dose) at (dose 1.56 mg/Kg, po); assay type: functional, Canis lupus familiaris, Urine; outline: as §2
Canis familiaris [28] = assay: Salidiuretic activity on the basis of the 1.56 mg/Kg po dog assay; compound is found to be active; assay type: functional, organism-based; conditions: Canis lupus familiaris; Urine
Canis familiaris [29] = assay: Sailuric activity in the dog measured as concentration of K+ in urinary excretion (2 animals/dose) at (dose 1.56 mg/Kg, po); assay type: functional, Canis lupus familiaris, Urine; outline: as §2
Rattus norvegicus [30] = assay: Salidiuretic activity on the basis of the 50 mg/kg po rat assay; Compound was active; conditions: Urine
[31] = It is the ratio, measured as saluretic activity in the dog as concentration of Cl- in urinary excretion (dose 1.56 mg/Kg, po) to that of (Na++K+); assay type: functional, Urine; outline: as §3
Canis familiaris [32] = assay: Salidiuretic activity on the basis of the 1.56 mg/Kg perorally in dog assay; compound is found to be highly active.; assay type: functional, organism-based; conditions: Canis lupus familiaris; Urine
Rattus norvegicus [33] = assay: Salidiuretic activity on the basis of the 50 mg/kg perorally in rat assay; compound is found to be highly active.; conditions: Urine
Canis familiaris [34] = assay: Salidiuretic activity on the basis of the 1.56 mg/Kg perorally dog assay; Compound was highly active; assay type: functional, organism-based; conditions: Canis lupus familiaris; Urine
Rattus norvegicus [35] = assay: Salidiuretic activity on the basis of the 50 mg/kg perorally rat assay; Compound was highly active; assay type: functional, organism-based; set-up: dose 50 mg/kg; conditions: Urine

Row | SMILES | Diuretic activity (Rattus norvegicus [1]) | Saluretic activity (Canis familiaris [2]) | Diuretic activity (Canis familiaris [7]) | Ratio [8] | Saluretic activity (Rattus norvegicus [9]) | Ratio [10] | Saluretic activity (Rattus norvegicus [11]) | Saluretic activity (Rattus norvegicus [12]) | Saluretic activity (Canis familiaris [13]) | Ratio [14] | Ratio [16] | Saldiuretic activity (Canis familiaris [17]) | further results
1 | N.NS(=O)(=O)c1cc(S(=O)(=O)O)c(NCc2ccccc2)cc1Oc1ccccc1 | 3 mL/kg | 3.12 m equiv 6hr-1 kg-1 | 48 ml kg-1 6hr-1 | 5.9 | 6.9 m equiv 5hr-1 kg-1 | 1.1 | 2.2 m equiv 5hr-1 kg-1 | 4.9 m equiv 5hr-1 kg-1 | – | – | – | – | Saluretic activity (Canis familiaris [3]): 0.53 m equiv 6hr-1 kg-1; Saldiuretic activity (Canis familiaris [4]): Active; Saldiuretic activity (Canis familiaris [5]): 3.91 m equiv 6hr-1 kg-1; Saldiuretic activity (Rattus norvegicus [6]): Active
2 | NS(=O)(=O)c1cc(S(=O)(=O)[O-])c(NCc2ccccc2)cc1S(=O)(=O)C1CCCCC1.[Na+] | 0.5 mL/kg | – | 51 ml kg-1 6hr-1 | – | 1.8 m equiv 5hr-1 kg-1 | – | 1.7 m equiv 5hr-1 kg-1 | 2 m equiv 5hr-1 kg-1 | 3.23 m equiv 6hr-1 kg-1 | 1.05 | 5.8 | 3.94 m equiv 6hr-1 kg-1 | Saldiuretic activity (Rattus norvegicus [15]): Active; Saluretic activity (Canis familiaris [18]): 0.56 m equiv 6hr-1 kg-1; Saldiuretic activity (Canis familiaris [19]): Weak activity
3 | NS(=O)(=O)c1cc(S(=O)(=O)O)c(NCc2ccco2)cc1Oc1ccccc1 | – | – | – | – | – | – | – | – | – | – | – | – | Saldiuretic activity (Rattus norvegicus [20]): Active; Saldiuretic activity (Canis familiaris [21]): Active
4 | CN(c1ccccc1)c1cc(NCc2ccccc2)c(S(=O)(=O)[O-])cc1S(N)(=O)=O.[Na+] | 2.6 mL/kg | – | 71.7 ml kg-1 6hr-1 | – | 4 m equiv 5hr-1 kg-1 | – | 1.4 m equiv 5hr-1 kg-1 | 3.5 m equiv 5hr-1 kg-1 | 6.59 m equiv 6hr-1 kg-1 | 0.9 | 4.4 | 7.34 m equiv 6hr-1 kg-1 | Saluretic activity (Canis familiaris [18]): 1.51 m equiv 6hr-1 kg-1; Saldiuretic activity (Rattus norvegicus [22]): Active; Saldiuretic activity (Canis familiaris [23]): Active
5 | NS(=O)(=O)c1cc(S(=O)(=O)[O-])c(NCCc2ccco2)cc1Oc1ccccc1.[K+] | 1.2 mL/kg | 0.89 m equiv 6hr-1 kg-1 | 35.2 ml kg-1 6hr-1 | 4.2 | 0.9 m equiv 5hr-1 kg-1 | 1.1 | 0.7 m equiv 5hr-1 kg-1 | 0.6 m equiv 5hr-1 kg-1 | – | – | – | – | Saluretic activity (Canis familiaris [3]): 0.21 m equiv 6hr-1 kg-1; Saldiuretic activity (Canis familiaris [5]): 1.18 m equiv 6hr-1 kg-1; Saldiuretic activity (Canis familiaris [24]): Active; Diuretic activity (Rattus norvegicus [25]): inactive
6 | NCc1ccccc1.NS(=O)(=O)c1cc(S(=O)(=O)O)c(NCc2ccccc2)cc1Cl | 1.4 mL/kg | 1.65 m equiv 6hr-1 kg-1 | 40.4 ml kg-1 6hr-1 | 4.7 | 1.2 m equiv 5hr-1 kg-1 | 1.05 | 1.4 m equiv 5hr-1 kg-1 | 1.4 m equiv 5hr-1 kg-1 | – | – | – | – | Saldiuretic activity (Rattus norvegicus [26]): Weak activity; Saldiuretic activity (Canis familiaris [27]): 2.07 m equiv 6hr-1 kg-1; Saldiuretic activity (Canis familiaris [28]): Active; Saluretic activity (Canis familiaris [29]): 0.35 m equiv 6hr-1 kg-1
7 | CN(c1ccccc1)c1cc(NCc2cccs2)c(S(=O)(=O)[O-])cc1S(N)(=O)=O.[Na+] | 1.8 mL/kg | – | 70.6 ml kg-1 6hr-1 | – | 2 m equiv 5hr-1 kg-1 | – | 0.7 m equiv 5hr-1 kg-1 | 1.8 m equiv 5hr-1 kg-1 | 5.86 m equiv 6hr-1 kg-1 | 0.95 | 4.3 | 7.03 m equiv 6hr-1 kg-1 | Saldiuretic activity (Canis familiaris [18]): 1.37 mequiv kg-1 6hr-1; Saldiuretic activity (Rattus norvegicus [30]): Active; Saldiuretic activity (Canis familiaris [23]): Active
8 | CCCCS(=O)(=O)c1cc(NCc2ccco2)c(S(=O)(=O)[O-])cc1S(N)(=O)=O.[Na+] | 3.8 mL/kg | – | 65.5 ml kg-1 6hr-1 | – | 8.7 m equiv 5hr-1 kg-1 | – | 2.2 m equiv 5hr-1 kg-1 | 7.3 m equiv 5hr-1 kg-1 | 4.92 m equiv 6hr-1 kg-1 | – | 5 | 5.78 m equiv 6hr-1 kg-1 | Saldiuretic activity (Canis familiaris [18]): 0.97 m equiv 6hr-1 kg-1; Ratio [31]: 1
9 | NCc1ccco1.NS(=O)(=O)c1cc(S(=O)(=O)O)c(NCc2ccco2)cc1Cl | – | – | – | – | – | – | – | – | – | – | – | – | Saldiuretic activity (Canis familiaris [32]): Active; Saldiuretic activity (Rattus norvegicus [33]): Active
10 | CN(c1ccccc1)c1cc(NCc2ccco2)c(S(=O)(=O)O)cc1S(N)(=O)=O | – | – | – | – | – | – | – | – | – | – | – | – | Saldiuretic activity (Canis familiaris [34]): Active; Saldiuretic activity (Rattus norvegicus [35]): Active
